Measurements collected from several papers.
Compare with care: the assays were run in different laboratories.
Cell line: HEK293
Read-out: cell growth or viability

| SMILES | assay | conditions | endpoint | value |
| --- | --- | --- | --- | --- |
| CCCc1cc(=O)oc2cc(OCc3cc(=O)c(O)co3)ccc12 | CCK-8 | 36 µM, 24 h | viability | 94% |
| O=C1c2[nH]cc3c2C(=NCC3)c2c(-c3ccc(O)cc3)c[nH]c21 | MTT | 72 h | CC50 | 0.2 µM |
| O=C(Nc1ccc([N+](=O)[O-])cc1)c1ccc(F)cc1 | resazurin | 48 h | CC50 | > 20 µM |
| Cn1cc2c3c1C(=O)C(NCCc1ccc(O)cc1)=CC3=NCC2 | MTT | 72 h | CC50 | 2.5 µM |
| O=C(Nc1cccc([N+](=O)[O-])c1)c1ccc(C(F)(F)F)cc1 | resazurin | 48 h | CC50 | > 20 µM |
| O=C(N/N=C/c1ccc([N+](=O)[O-])o1)c1cn(Cc2ccccc2)c2ccccc2c1=O | resazurin | 48 h | CC50 | > 20 µM |
| O=C(Nc1ccc(C(F)(F)F)cc1)c1cccc(C(F)(F)F)c1 | resazurin | 48 h | CC50 | 9.25 µM |
| CC(C)C[C@H](NC(=O)[C@H](Cc1ccccc1)NC(=O)c1cnccn1)B(O)O | resazurin | 48 h | CC50 | 0.008 µM |
| COc1ccccc1C(=O)/C=C/c1cn(Cc2cn(-c3ccnc4cc(Cl)ccc34)nn2)c2ccccc12 | MTT | 100 µM, 24 h | viability | > 90% |
| Cc1ccc(Cn2cc(C(=O)NN)c(=O)c3cc(Oc4ccccc4)ccc32)cc1 | resazurin | 48 h | CC50 | > 20 µM |
| O=C1C(NCCc2c[nH]c3ccccc23)=CC2=NCCc3c[nH]c1c32 | MTT | 72 h | CC50 | 3.1 µM |
| O=C(N/N=C/c1ccc([N+](=O)[O-])o1)c1cn(Cc2ccccc2)c2ccc([N+](=O)[O-])cc2c1=O | resazurin | 48 h | CC50 | > 20 µM |
| COC(CNC1=CC2=NCCc3c[nH]c(c32)C1=O)c1c[nH]c2ccccc12 (stereo not drawn) | MTT | 72 h | CC50 | 4 µM |
| COc1ccc2c(c1)c(=O)c(C(=O)NN)cn2Cc1ccc(C)cc1 | resazurin | 48 h | CC50 | > 20 µM |
| O=C(Nc1cccc([N+](=O)[O-])c1)c1cccc(C(F)(F)F)c1 | resazurin | 48 h | CC50 | > 20 µM |
